Measured values published in ChEMBL document CHEMBL4613315, “Design of First-in-Class Dual EZH2/HDAC Inhibitor: Biochemical Activity and Biological Evaluation in Cancer Cells” (ACS Med Chem Lett, 2020).

Assays:
U-937 [1] = assay: Cytotoxicity against human U937 cells assessed as combinational index measured at fraction affected value of 0.68 in presence of vorinostat at 10 uM incubated for 72 hrs by CellTiter-Glo Luminescent cell viability assay; assay type: functional
How it was run: (§1)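 Viability after 72 h of single-agent or combined treatment with the HDAC inhibitor (0.05–0.25 μM) and the EZH2 inhibitor. EZH2 inhibitor range: U937 5–25 μM; RH4 10–50 μM. Synergy was assessed by combination index and isobologram analysis.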

[2] = Cytotoxicity against human RH4 cells assessed as reduction in cell viability at 50 uM in presence of vorinostat incubated for 72 hrs by CellTiter-Glo Luminescent cell viability assay relative to control; assay type: functional; conditions: Rh4, 72 h; how it was run: as §1
[3] = target: T1, Histone deacetylase (Homo sapiens) (UniProt Q13547+O15379+Q9UBN7+Q92769+Q9UQL6+Q8WUI4+Q9BY41+Q96DB2+P56524+Q9UKV0+Q969S8); assay: Inhibition of HDAC in human U937 cells assessed as Ac-H3 level at 50 uM in presence of vorinostat incubated for 96 hrs by Western blot analysis (reference value: 1); assay type: cell-based; conditions: U-937
How it was run: (§2)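 U937 leukemia cells given EZH2 inhibitor 50 μM together with HDAC inhibitor 0.5 μM; Western blot at 96 and 120 h for H3K27me3 or acetyl-H3, actin as loading control; densitometry normalized to loading control then to DMSO vehicle.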

[4] = target: Histone-lysine N-methyltransferase EZH2 (Homo sapiens, UniProt Q15910); assay: Inhibition of EZH2 in human U937 cells assessed as H3K27me3 level at 50 uM in presence of vorinostat incubated for 120 hrs by Western blot analysis (reference value: 1); assay type: cell-based; conditions: U-937; how it was run: as §2
U-937 [5] = assay: Cytotoxicity against human U937 cells assessed as combinational index measured at fraction affected value of […] in presence of vorinostat at 25 uM incubated for 72 hrs by CellTiter-Glo Luminescent cell viability assay; assay type: functional
U-937 [6] = assay: Cytotoxicity against human U937 cells assessed as combinational index measured at fraction affected value of 0.05 in presence of vorinostat at 1 uM incubated for 72 hrs by CellTiter-Glo Luminescent cell viability assay; assay type: functional
[7] = target: T1, Histone deacetylase (Homo sapiens); assay: Inhibition of HDAC in human U937 cells assessed as Ac-H3 level at 50 uM incubated for 120 hrs by Western blot analysis (reference value: 1); assay type: cell-based; conditions: U-937
Histone deacetylase 1 = Histone deacetylase 1 (Homo sapiens, UniProt Q13547); assay: Inhibition of human recombinant HDAC1 using AMC-K(Ac)GL as substrate by fluorescence based assay
Homo sapiens = organism: Homo sapiens; assay: Cell cycle arrest in human RH4 cells assessed as increase in subG1 accumulation incubated for 72 hrs by propidium iodide staining based assay; assay type: functional
U-937 [8] = assay: Induction of apoptosis in human U937 cells assessed as viable cells at 25 uM incubated for 72 hrs by annexin V-FITC staining based flow cytometry (reference value: 95.4 %); assay type: functional; conditions: U-937, 72 h, read-out: Activity
U-937 [9] = assay: Cell cycle arrest in human U937 cells assessed as increase in subG1 accumulation incubated for 72 hrs by propidium iodide staining based assay; assay type: functional
[10] = Cell cycle arrest in human RH4 cells assessed as G0/G1 accumulation at 14 uM incubated for 72 hrs by propidium iodide staining based flow cytometry (reference value: 46.2 %); assay type: functional
U-937 [11] = assay: Cytotoxicity against human U937 cells assessed as reduction in cell viability at 25 uM incubated for 96 hrs by CellTiter-Glo Luminescent cell viability assay relative to control; assay type: functional; conditions: U-937, 96 h
How it was run: (§3)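 Viability of U937 (5–25 μM) and RH4 (5–35 μM) cells after 48, 72 and 96 h of treatment at increasing concentrations.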

U-937 [12] = assay: Induction of apoptosis in human U937 cells assessed as necrotic cells at 25 uM incubated for 72 hrs by annexin V-FITC staining based flow cytometry (reference value: 0.5 %); assay type: functional
[13] = Cell cycle arrest in human RH4 cells assessed as S accumulation at 28 uM incubated for 72 hrs by propidium iodide staining based flow cytometry (reference value: 29.9 %); assay type: functional
THP-1 = assay: Cytotoxicity against human THP1 cells assessed as reduction in cell viability incubated for 72 hrs by CellTiter-Glo Luminescent cell viability assay; assay type: functional, cell-based; conditions: THP-1, 72 h
How it was run: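 Antiproliferative IC50 after 72 h of treatment. Values are means of three independent experiments, each measured in triplicate, ± SD.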

U-937 [14] = assay: Induction of apoptosis in human U937 cells assessed as late apoptotic cells at 10 uM incubated for 72 hrs by annexin V-FITC staining based flow cytometry (reference value: 0.7 %); assay type: functional
U-937 [15] = assay: Induction of differentiation of human U937 cells assessed as increase in CD11b level at 25 uM incubated for 72 hrs by flow cytometry analysis; assay type: functional
How it was run: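 U937 cells were treated for 72 h at 10 and 25 μM, and surface CD11b expression was measured as a differentiation marker.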

U-937 [16] = assay: Induction of apoptosis in human U937 cells assessed as early apoptotic cells at 10 uM incubated for 72 hrs by annexin V-FITC staining based flow cytometry (reference value: 3.4 %); assay type: functional
U-937 [17] = assay: Induction of apoptosis in human U937 cells assessed as viable cells at 10 uM incubated for 72 hrs by annexin V-FITC staining based flow cytometry (reference value: 95.4 %); assay type: functional; conditions: U-937, 72 h, read-out: Activity
[18] = Cell cycle arrest in human RH4 cells assessed as subG1 accumulation at 14 uM incubated for 72 hrs by propidium iodide staining based flow cytometry (reference value: 1.9 %); assay type: functional
U-937 [19] = assay: Cytotoxicity against human U937 cells assessed as reduction in cell viability at 10 uM incubated for 96 hrs by CellTiter-Glo Luminescent cell viability assay relative to control; assay type: functional; conditions: U-937, 96 h; how it was run: as §3

Sequence of Histone deacetylase 1 (Q13547 whole entry): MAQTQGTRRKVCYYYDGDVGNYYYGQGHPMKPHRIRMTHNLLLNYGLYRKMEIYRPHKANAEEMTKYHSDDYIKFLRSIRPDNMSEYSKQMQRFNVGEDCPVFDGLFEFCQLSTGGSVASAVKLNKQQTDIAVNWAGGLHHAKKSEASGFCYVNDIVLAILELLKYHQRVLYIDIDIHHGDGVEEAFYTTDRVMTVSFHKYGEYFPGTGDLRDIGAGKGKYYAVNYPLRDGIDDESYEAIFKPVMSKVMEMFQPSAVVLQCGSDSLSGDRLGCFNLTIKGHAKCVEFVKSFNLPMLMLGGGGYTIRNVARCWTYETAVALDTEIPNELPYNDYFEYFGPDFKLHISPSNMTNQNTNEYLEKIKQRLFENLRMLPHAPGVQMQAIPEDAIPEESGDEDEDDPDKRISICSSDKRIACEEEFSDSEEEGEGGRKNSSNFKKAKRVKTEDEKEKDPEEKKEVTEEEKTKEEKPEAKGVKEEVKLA
Sequence of Histone-lysine N-methyltransferase EZH2 (Q15910 whole entry, looked up): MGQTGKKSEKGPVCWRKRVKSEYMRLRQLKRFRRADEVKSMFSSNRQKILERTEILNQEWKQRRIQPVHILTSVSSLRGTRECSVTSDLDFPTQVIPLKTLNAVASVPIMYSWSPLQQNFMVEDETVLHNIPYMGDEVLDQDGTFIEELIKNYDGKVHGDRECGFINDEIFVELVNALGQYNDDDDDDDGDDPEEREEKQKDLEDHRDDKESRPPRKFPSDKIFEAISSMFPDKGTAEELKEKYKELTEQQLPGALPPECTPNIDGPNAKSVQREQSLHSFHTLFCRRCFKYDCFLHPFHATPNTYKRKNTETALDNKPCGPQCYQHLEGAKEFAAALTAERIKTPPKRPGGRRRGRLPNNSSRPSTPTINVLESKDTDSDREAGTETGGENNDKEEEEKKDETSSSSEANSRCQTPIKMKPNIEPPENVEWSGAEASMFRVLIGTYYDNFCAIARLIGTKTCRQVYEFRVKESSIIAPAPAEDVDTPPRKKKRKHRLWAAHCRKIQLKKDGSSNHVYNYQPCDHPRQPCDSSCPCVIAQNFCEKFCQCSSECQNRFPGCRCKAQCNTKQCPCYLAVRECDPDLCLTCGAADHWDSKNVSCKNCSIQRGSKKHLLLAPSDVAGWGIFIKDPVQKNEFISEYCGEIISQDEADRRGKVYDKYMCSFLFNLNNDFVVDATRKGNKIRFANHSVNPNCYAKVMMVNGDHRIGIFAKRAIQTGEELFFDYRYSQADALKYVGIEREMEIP

Question: Which CI (U-937 [1]) does the source give for `Cc1cc(C)c(CNC(=O)c2cc(C)n(-c3ccccc3)c2C)c(=O)[nH]1` here?
Answer: 0.14

Question: What about the inhibition at 50 µM [2] of the same compound?
Answer: > 60%

Question: What about the fold change (FC) [3] of the same compound?
Answer: 2.1

Question: What about the fold change (FC) [4] of the same compound?
Answer: 0.6

Question: What about the CI (U-937 [5]) of the same compound?
Answer: 0.04

Question: What about the CI (U-937 [6]) of the same compound?
Answer: 3.34

Question: What about the fold change (FC) [7] of the same compound?
Answer: 0.7

Question: Which IC50 (Histone deacetylase 1) does the source give for `Cc1cc(C)c(CNC(=O)c2cc(C)n(-c3cccc(NC(=O)CCCCCCC(=O)NO)c3)c2C)c(=O)[nH]1` here?
Answer: 0.43 µM

Question: And the Activity (Homo sapiens)?
Answer: Dose-dependent effect

Question: And the viability at 25 µM (U-937 [8])?
Answer: 75%

Question: And the Activity (U-937 [9])?
Answer: Dose-dependent effect

Question: And the Activity [10]?
Answer: 47.2%

Question: And the inhibition at 25 µM (U-937 [11])?
Answer: 90%

Question: What about the Activity (U-937 [12]) of the same compound?
Answer: 0.3%

Question: And the Activity [13]?
Answer: 19.8%

Question: And the IC50 (THP-1)?
Answer: 12 µM

Question: And the Activity (U-937 [14])?
Answer: 0.7%

Question: And the “fold change (FC)” value (U-937 [15])?
Answer: 2.7

Question: What about the Activity (U-937 [16]) of the same compound?
Answer: 4.2%

Question: What about the viability at 10 µM (U-937 [17]) of the same compound?
Answer: 95%

Question: And the Activity [18]?
Answer: 3.8%

Question: What about the inhibition at 10 µM (U-937 [19]) of the same compound?
Answer: 60%
